From ChEMBL document CHEMBL1123389, “3-Hydroxy-3-methylglutaryl-coenzyme A reductase inhibitors. 2. Structural modification of 7-(substituted aryl)-3,5-dihydroxy-6-heptenoic acids and their lactone derivatives” (J Med Chem, 1986)

Assays:
[1] = biological target: T1, 3-hydroxy-3-methylglutaryl-coenzyme A reductase (Rattus norvegicus) (UniProt P51639); assay: Relative potency to inhibit solubilized, partially purified rat liver HMG-CoA reductase compared with that of compactin.
T1 sequence (whole entry): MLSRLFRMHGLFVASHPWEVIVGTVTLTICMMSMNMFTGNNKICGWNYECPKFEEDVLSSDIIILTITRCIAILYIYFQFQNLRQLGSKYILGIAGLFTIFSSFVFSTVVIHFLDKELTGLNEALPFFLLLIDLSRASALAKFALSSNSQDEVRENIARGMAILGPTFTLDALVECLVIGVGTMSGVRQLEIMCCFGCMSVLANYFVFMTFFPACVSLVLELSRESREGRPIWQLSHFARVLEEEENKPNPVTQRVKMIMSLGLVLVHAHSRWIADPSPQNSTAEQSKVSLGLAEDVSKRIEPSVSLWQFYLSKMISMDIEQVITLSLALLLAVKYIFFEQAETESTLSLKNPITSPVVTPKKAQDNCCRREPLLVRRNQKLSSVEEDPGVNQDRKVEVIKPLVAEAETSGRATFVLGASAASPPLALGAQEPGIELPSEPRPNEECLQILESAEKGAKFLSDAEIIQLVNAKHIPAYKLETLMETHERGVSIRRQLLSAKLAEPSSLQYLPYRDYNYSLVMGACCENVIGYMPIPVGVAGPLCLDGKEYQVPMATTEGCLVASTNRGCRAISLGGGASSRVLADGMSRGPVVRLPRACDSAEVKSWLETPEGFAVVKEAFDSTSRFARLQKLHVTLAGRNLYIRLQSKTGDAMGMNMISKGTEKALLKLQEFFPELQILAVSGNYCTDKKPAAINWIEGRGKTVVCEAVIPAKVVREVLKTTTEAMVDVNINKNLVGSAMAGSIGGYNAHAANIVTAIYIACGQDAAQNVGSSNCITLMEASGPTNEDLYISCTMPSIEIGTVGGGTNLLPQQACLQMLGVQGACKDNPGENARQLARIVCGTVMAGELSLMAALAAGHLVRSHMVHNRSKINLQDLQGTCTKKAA

[2] = biological target: T2, 3-hydroxy-3-methylglutaryl-coenzyme A reductase (Rattus norvegicus, UniProt P51639); assay: Inhibition of solubilized, partially purified rat liver HMG-CoA reductase
T2 sequence (P51639 whole entry): T1 sequence (whole entry)
Method in brief: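 Enzyme solubilized from fresh microsomes and purified through the second ammonium sulfate precipitation. It was diluted in 100 mM phosphate, pH 7.2, to give 50 000–60 000 dpm per 100 μL in control. Assay mix (0.8 mL): phosphate pH 7.2 100 mM, MgCl2 3 mM, NADP 3 mM, glucose 6-phosphate 10 mM, G6PDH 3 units, glutathione 50 mM, [14C]HMG-CoA 0.2 mM. Compounds were added as dihydroxy acid Na salts at multiple concentrations. Incubation ran 40 min at 37 °C, stopped with HCl, then lactonized. [14C]mevalonolactone was separated on Bio-Rex 5 and counted. IC50 came from a least-squares line of % inhibition vs concentration.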

Structure (SMILES)	Relative potency [1]	IC50 [2]
O=C1C[C@H](O)C[C@@H](/C=C/c2ccccc2-c2ccccc2)O1	0.63	3000 nM
O=C1C[C@H](O)CC(CCc2c(Cl)cc(Cl)cc2OCc2ccc(C(F)(F)F)cc2)O1 (some centres not stated)	0.16	13000 nM
O=C1C[C@H](O)C[C@@H](/C=C/c2cccc(Cl)c2Cl)O1	0.017	64400 nM
CC(CCOc1cc(Cl)cc(Cl)c1/C=C/[C@@H]1C[C@@H](O)CC(=O)O1)CC(C)(C)C (some centres not stated)	0.09	38000 nM
Cc1ccc(/C=C/[C@@H]2C[C@@H](O)CC(=O)O2)c(C)c1	–	29900 nM
O=C1C[C@H](O)C[C@@H](/C=C/c2c(Cl)cc(Cl)cc2OCc2cccc3ccccc23)O1	0.4	4400 nM
O=C1C[C@H](O)C[C@@H](/C=C/c2c(Cl)cc(Cl)cc2OCc2ccc(Cl)cc2)O1	1.7	2500 nM
O=C1C[C@H](O)C[C@@H](/C=C/c2c(Cl)cc(Cl)cc2OCc2cc[n+]([O-])cc2)O1	0.016	117000 nM
O=C1C[C@H](O)C[C@@H](/C=C/c2c(Cl)cc(Cl)cc2OCc2ccc[n+]([O-])c2)O1	0.016	122000 nM
O=C1C[C@H](O)C[C@@H](/C=C/c2ccc(Cl)c(Cl)c2)O1	–	35000 nM
O=C1C[C@H](O)C[C@@H](CCc2c(Cl)cc(Cl)cc2OCc2ccccc2)O1 (stereo in doubt; 8a(-)) [listing 1 of 2 here]	–	5200 nM
O=C1C[C@H](O)C[C@@H](/C=C/c2ccccc2Cl)O1	0.15	7400 nM
O=C1C[C@H](O)C[C@@H](/C=C/c2ccc(-c3ccccc3)cc2)O1	–	55000 nM
COCCOCOc1cc(Cl)cc(Cl)c1/C=C/[C@@H]1C[C@@H](O)CC(=O)O1	0.4	11000 nM
O=C1C[C@H](O)C[C@@H](/C=C/c2c(Cl)cc(Cl)cc2OC(c2ccccc2)c2ccccc2)O1	0.7	6300 nM
O=C1C[C@H](O)C[C@@H](/C=C/c2c(Cl)cc(Cl)cc2OCCC23CC4CC(CC(C4)C2)C3)O1	0.7	3000 nM

Structure (SMILES)	Relative potency [1]	IC50 [2]
COc1ccc(COc2cc(Cl)cc(Cl)c2/C=C/[C@@H]2C[C@@H](O)CC(=O)O2)cc1	0.8	2600 nM
O=C1C[C@H](O)C[C@@H](CCc2c(Cl)cc(Cl)cc2OCc2ccccc2)O1 (stereo in doubt; 8a(+)) [listing 1 of 2 here]	19.1	–
O=C1C[C@H](O)C[C@@H](/C=C/c2ccc(OCc3ccc(F)cc3)c(Cl)c2Cl)O1	0.12	17000 nM
O=C1C[C@H](O)C[C@@H](/C=C/c2c(Cl)cc(Cl)cc2OCc2ccncc2)O1	0.6	3700 nM
CCCCCOc1c(Cl)cc(Cl)cc1/C=C/[C@@H]1C[C@@H](O)CC(=O)O1	–	13000 nM
O=C1C[C@H](O)C[C@@H](/C=C/c2c(Cl)cccc2Cl)O1	0.14	7900 nM
O=C1C[C@H](O)C[C@@H](CCc2c(Cl)cc(Cl)cc2OCc2ccccc2)O1 (stereo in doubt; 8a(-)) [listing 2 of 2 here]	0.25	–
N#Cc1ccc(COc2cc(Cl)cc(Cl)c2/C=C/[C@@H]2C[C@@H](O)CC(=O)O2)cc1	1.25	2000 nM
O=C1C[C@H](O)C[C@@H](CCc2c(Cl)cc(Cl)cc2OCc2ccc(F)cc2)O1 (stereo in doubt; 66(+)) [listing 2 of 2 here]	58	–
O=C1C[C@H](O)C[C@@H](CCc2c(Cl)cc(Cl)cc2OCc2ccc(F)cc2)O1 (stereo in doubt; 66) [listing 1 of 2 here]	38	–
O=C1C[C@H](O)C[C@@H](/C=C/c2c(Cl)cc(Cl)cc2OCc2cccnc2)O1	0.6	3400 nM
O=C1C[C@H](O)C[C@@H](CCc2c(Cl)cc(Cl)cc2OCc2ccccc2)O1 (racemic) [listing 2 of 2 here]	12	–
O=C1C[C@H](O)C[C@@H](/C=C/c2ccccc2)O1	0.004	284000 nM
O=C1C[C@H](O)CC(CCc2c(O)cc(Cl)cc2Cl)O1 (some centres not stated)	0.2	7900 nM
O=C1C[C@H](O)C[C@@H](/C=C/c2ccc(Cl)cc2Cl)O1	0.08	–
Cc1ccc(COc2cc(Cl)cc(Cl)c2/C=C/[C@@H]2C[C@@H](O)CC(=O)O2)cc1	0.3	4900 nM

Now from value to molecule:

Relative potency [1]	IC50 [2]	Structure (SMILES)
10	150 nM	O=C1C[C@H](O)CC(CCc2c(Cl)cc(Cl)cc2OCc2ccccc2F)O1 (some centres not stated)
3.7	620 nM	Cc1cc(OCc2ccccc2)cc(C)c1/C=C/[C@@H]1C[C@@H](O)CC(=O)O1
4.5	330 nM	O=C1C[C@H](O)CC(CCc2c(Cl)cc(Cl)cc2Oc2ccccc2)O1 (some centres not stated)
1.8	1200 nM	O=C1C[C@H](O)C[C@@H](/C=C/c2c(Cl)cc(Cl)cc2OCc2ccccn2)O1
1.4	1100 nM	O=C1C[C@H](O)C[C@@H](/C=C/c2c(Cl)cc(Cl)cc2Oc2ccccc2)O1
–	200 nM	O=C1C[C@H](O)C[C@@H](CCc2c(Cl)cc(Cl)cc2OCc2ccccc2)O1 (racemic) [listing 1 of 2 here]
–	50 nM	O=C1C[C@H](O)C[C@@H](CCc2c(Cl)cc(Cl)cc2OCc2ccc(F)cc2)O1 (stereo in doubt; 66(+)) [listing 1 of 2 here]
6	390 nM	O=C1C[C@H](O)C[C@@H](CCc2c(Cl)cc(Cl)cc2COc2ccccc2)O1
7.5	200 nM	O=C1C[C@H](O)C[C@@H](/C=C/c2c(Cl)cc(Cl)cc2OCc2ccc(F)cc2F)O1
3.5	430 nM	O=C1C[C@H](O)C[C@@H](/C=C/c2c(Cl)cc(Cl)cc2OCc2ccccc2)O1 (racemic)
3.2	760 nM	C=CCOc1cc(Cl)cc(Cl)c1/C=C/[C@@H]1C[C@@H](O)CC(=O)O1
1.1	1900 nM	O=C1C[C@H](O)C[C@@H](/C=C/c2c(Cl)cc(Cl)cc2OC/C=C/c2ccccc2)O1
4.4	750 nM	O=C1C[C@H](O)CC(CCc2c(Cl)cc(Cl)cc2OCC2CCCCC2)O1 (some centres not stated)
2.7	670 nM	O=C1C[C@H](O)C[C@@H](/C=C/c2c(Cl)cc(OCc3ccc(F)cc3)cc2Cl)O1
2.4	1000 nM	CCCCCOc1cc(Cl)cc(Cl)c1/C=C/[C@@H]1C[C@@H](O)CC(=O)O1
7.5	200 nM	O=C1C[C@H](O)C[C@@H](/C=C/c2c(Cl)cc(Cl)cc2OCc2ccc(F)cc2)O1
3.4	580 nM	O=C1C[C@H](O)C[C@@H](/C=C/c2c(Cl)cc(Cl)cc2OCc2cccc(F)c2)O1
5.9	510 nM	O=C1C[C@H](O)C[C@@H](/C=C/c2c(Cl)cc(Cl)cc2OCc2ccccc2F)O1
3.3	1000 nM	O=C1C[C@H](O)C[C@@H](/C=C/c2c(Cl)cc(Cl)cc2OCCOc2ccc(Cl)cc2)O1
8	210 nM	O=C1C[C@H](O)CC(CCc2c(Cl)cc(Cl)cc2OCc2cccc(F)c2)O1 (some centres not stated)
3	600 nM	O=C1C[C@H](O)C[C@@H](/C=C/c2c(Cl)cc(Cl)cc2OCc2ccco2)O1
5	480 nM	O=C1C[C@H](O)C[C@@H](/C=C/c2c(Cl)cc(Cl)cc2OCCc2ccccc2)O1
1.6	1450 nM	O=C1C[C@H](O)C[C@@H](/C=C/c2c(Cl)cc(Cl)cc2OCCCc2ccccc2)O1
4	450 nM	O=C1C[C@H](O)C[C@@H](/C=C/c2c(Cl)cc(OCc3ccccc3)cc2Cl)O1
3	600 nM	O=C1C[C@H](O)C[C@@H](/C=C/c2c(Cl)cc(Cl)cc2OCc2cccs2)O1
–	76 nM	O=C1C[C@H](O)C[C@@H](CCc2c(Cl)cc(Cl)cc2OCc2ccc(F)cc2)O1 (stereo in doubt; 66) [listing 2 of 2 here]
2.1	760 nM	CSCOc1cc(Cl)cc(Cl)c1/C=C/[C@@H]1C[C@@H](O)CC(=O)O1
2.3	700 nM	O=C1C[C@H](O)C[C@@H](/C=C/c2c(Cl)cc(Cl)cc2OCc2c(F)c(F)c(F)c(F)c2F)O1
–	68 nM	O=C1C[C@H](O)C[C@@H](CCc2c(Cl)cc(Cl)cc2OCc2ccccc2)O1 (stereo in doubt; 8a(+)) [listing 2 of 2 here]
